In brackets after ≈: the same amount, converted by molar mass. Activity calls are given as the source filed them. The rule behind the calls is not given here.
How the values were obtained:
[1] = system: Human immunodeficiency virus 1; assay: Antiviral activity against HIV1 3B in human MT4 cells assessed as protection against virus-induced cytopathogenicity by MTT assay; format: functional, organism-based; design: Activity: concentration or dose not given beside the values; conditions: for IC50: Human immunodeficiency virus 1, 3B, MT4
Outline: (§1)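 MT-4 cells at 6 × 10⁵ cells/ml infected with HIV-1 IIIB or HIV-2 ROD at 100–300 CCID50; compounds in serial five-fold dilutions, triplicate mock- and virus-infected wells. MTT viability read at 540 and 690 nm after 5 days, median OD of three wells; EC50 = 50% protection from viral cytopathic effect.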

[2] = system: Human immunodeficiency virus 2; assay: Antiviral activity against HIV2 ROD in human MT4 cells assessed as protection against virus-induced cytopathogenicity by MTT assay; format: functional, organism-based; design: Activity: concentration or dose not given beside the values; conditions: for IC50: Human immunodeficiency virus 2, ROD, MT4; outline: as §1
[3] = Cytotoxicity against human MT4 cells by MTT assay; format: cell-based
Outline: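 Mock-infected MT-4 cells (6 × 10⁵ cells/ml) with serial five-fold compound dilutions in triplicate; MTT reduction read at 540 and 690 nm after 5 days, median OD of three wells; CC50 = concentration reducing OD540 of mock-infected control by 50%.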

[4] = Cytotoxicity against human HeLa cells; format: cell-based
Outline: (§2)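 Uninfected cell cultures exposed to test compounds alongside antiviral assays; minimum cytotoxic concentration (MCC) = concentration causing a microscopically detectable alteration of cell morphology.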

[5] = system: Vesicular stomatitis virus; assay: Antiviral activity against vesicular stomatitis virus in human HeLa cells assessed as inhibition of virus-induced cytopathogenicity; format: functional
Outline: (§3)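 Confluent cell monolayers (E6SM, HEL, HeLa or Vero, per line) inoculated with 100 CCID50 virus; 1 h adsorption, residual virus removed, then incubated with compound at 400, 200, 100 … µg/ml. Cytopathicity scored once complete in untreated virus controls; MIC = concentration inhibiting virus-induced cytopathicity.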

Coxsackievirus B4 [6] = assay: Antiviral activity against Coxsackie virus B4 in human HeLa cells assessed as inhibition of virus-induced cytopathogenicity; format: functional; conditions: Enterovirus B; outline: as §3
[7] = system: Respiratory syncytial virus; assay: Antiviral activity against respiratory syncytial virus in human HeLa cells assessed as inhibition of virus-induced cytopathogenicity; format: functional; outline: as §3
[8] = Cytotoxicity against human E6SM cells; format: cell-based; conditions: E6SM cells; outline: as §2
[9] = Cytotoxicity against human HEL cells assessed as alteration of cell morphology; format: cell-based; outline: as §2
Human alphaherpesvirus 1 [10] = assay: Antiviral activity against HSV1 KOS in human E6SM cells assessed as reduction of virus-induced cytopathogenicity; format: functional; conditions: Human alphaherpesvirus 1, KOS; outline: as §3
Human alphaherpesvirus 1 [11] = assay: Antiviral activity against HSV1 KOS in human HEL cells assessed as reduction of virus-induced cytopathogenicity; format: functional; conditions: Human alphaherpesvirus 1, KOS; outline: as §3
Human alphaherpesvirus 2 [12] = assay: Antiviral activity against HSV2 G in human E6SM cells assessed as reduction of virus-induced cytopathogenicity; format: functional; conditions: Human alphaherpesvirus 2, G; outline: as §3
Human alphaherpesvirus 2 [13] = assay: Antiviral activity against HSV2 G in human HEL cells assessed as reduction of virus-induced cytopathogenicity; format: functional; conditions: Human alphaherpesvirus 2, G; outline: as §3
[14] = system: Vesicular stomatitis virus; assay: Antiviral activity against in Vesicular stomatitis virus in human E6SM cells assessed as reduction of virus-induced cytopathogenicity; format: functional; outline: as §3
[15] = system: Vesicular stomatitis virus; assay: Antiviral activity against in Vesicular stomatitis virus in human HEL cells assessed as reduction of virus-induced cytopathogenicity; format: functional; outline: as §3
Human alphaherpesvirus 1 [16] = assay: Antiviral activity against thymidine kinase deficient and acyclovir resistant HSV1 KOS in human E6SM cells assessed as reduction of virus-induced cytopathogenicity; format: functional; conditions: Human alphaherpesvirus 1, KOS; outline: as §3
Human alphaherpesvirus 1 [17] = assay: Antiviral activity against thymidine kinase deficient and acyclovir resistant HSV1 KOS in human HEL cells assessed as reduction of virus-induced cytopathogenicity; format: functional; conditions: Human alphaherpesvirus 1, KOS; outline: as §3
Vero = assay: Cytotoxicity against african green monkey Vero cells; format: cell-based; conditions: chlorocebus sabaeus; outline: as §2
Coxsackievirus B4 [18] = assay: Antiviral activity against Coxsackie virus B4 in african green monkey Vero cells assessed as reduction of virus-induced cytopathogenicity; format: functional; conditions: Enterovirus B; outline: as §3
Punta Toro virus = assay: Antiviral activity against Punta Toro virus in african green monkey Vero cells assessed as reduction of virus-induced cytopathogenicity; format: functional; outline: as §3
Human betaherpesvirus 5 [19] = assay: Antiviral activity against human cytomegalovirus AD169 infected HEL cells assessed as reduction in virus plaque formation; format: functional, organism-based; conditions: Human betaherpesvirus 5, AD169, HEL
Human betaherpesvirus 5 [20] = assay: Antiviral activity against human cytomegalovirus Davis infected HEL cells assessed as reduction in virus plaque formation; format: functional, organism-based; conditions: Human betaherpesvirus 5, Davis
Human alphaherpesvirus 3 [21] = assay: Antiviral activity against TK+ VZV OKA infected HEL cells assessed as reduction in virus plaque formation; format: functional, organism-based; conditions: Human alphaherpesvirus 3, OKA
Human alphaherpesvirus 3 [22] = assay: Antiviral activity against TK- VZV 07/1 infected HEL cells assessed as reduction in virus plaque formation; format: functional, organism-based; conditions: Human alphaherpesvirus 3, 07/1, HEL
[23] = system: Mycobacterium tuberculosis; assay: Antitubercular activity against Mycobacterium tuberculosis H37Rv at 6.25 ug/ml by MABA assay; format: functional
Human respirovirus 3 = assay: Antiviral activity against Parainfluenza 3 virus in african green monkey Vero cells assessed as reduction of virus-induced cytopathogenicity; format: functional; outline: as §3
[24] = system: Mammalian orthoreovirus 1; assay: Antiviral activity against Reo virus 1 in african green monkey Vero cells assessed as reduction of virus-induced cytopathogenicity; format: functional; outline: as §3
Sindbis virus = assay: Antiviral activity against Sindbis virus in african green monkey Vero cells assessed as reduction of virus-induced cytopathogenicity; format: functional; outline: as §3
[25] = Cytotoxicity against human HEL cells assessed as reduction of cell growth; format: cell-based
Outline: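 HEL cells; CC50 = compound concentration reducing cell growth by 50%.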

Row | SMILES | Activity [1] | IC50 [1] | Activity [2] | IC50 [2] | CC50 [3] | MCC [4] | MIC [5] | MIC (Coxsackievirus B4 [6]) | MIC [7] | MCC [8] | MCC [9] | MIC (Human alphaherpesvirus 1 [10]) | MIC (Human alphaherpesvirus 1 [11]) | MIC (Human alphaherpesvirus 2 [12]) | MIC (Human alphaherpesvirus 2 [13]) | MIC [14] | MIC [15] | MIC (Human alphaherpesvirus 1 [16]) | MIC (Human alphaherpesvirus 1 [17]) | Activity (Vero) | also measured
1 | C=CCNC(=S)Nc1ccc(OCc2n[nH]c(=S)n2CC=C)cc1 | 3% | > 66.5 µg/mL | 1% | > 69.7 µg/mL | 71.5 µg/mL (≈ 198 µM) | 400 µg/mL | > 80 µg/mL | > 80 µg/mL | > 80 µg/mL | > 400 µg/mL | > 400 µg/mL | 240 µg/mL (≈ 664 µM) | 240 µg/mL (≈ 664 µM) | 240 µg/mL (≈ 664 µM) | 240 µg/mL (≈ 664 µM) | > 400 µg/mL | > 400 µg/mL | 240 µg/mL (≈ 664 µM) | 240 µg/mL (≈ 664 µM) | 400 µg/mL | MIC (Coxsackievirus B4 [18]): 48 µg/mL (≈ 133 µM); MIC (Punta Toro virus): > 80 µg/mL; EC50 (Human betaherpesvirus 5 [19]): 100 µg/mL (≈ 277 µM); EC50 (Human betaherpesvirus 5 [20]): 77 µg/mL (≈ 213 µM); EC50 (Human alphaherpesvirus 3 [21]): 41 µg/mL (≈ 113 µM); EC50 (Human alphaherpesvirus 3 [22]): 46 µg/mL (≈ 127 µM); inhibition at 6.25 µg/mL [23]: 59%; MIC (Human respirovirus 3): > 80 µg/mL; MIC [24]: > 80 µg/mL; MIC (Sindbis virus): > 80 µg/mL; CC50 [25]: > 50 µg/mL
2 | CCn1c(COc2ccc(N)cc2)n[nH]c1=S | 6% | > 125 µg/mL | 8% | > 125 µg/mL | > 125 µg/mL | ≥ 400 µg/mL | > 400 µg/mL | > 400 µg/mL | > 400 µg/mL | > 400 µg/mL | > 400 µg/mL | > 400 µg/mL | > 400 µg/mL | 240 µg/mL (≈ 959 µM) | 240 µg/mL (≈ 959 µM) | > 400 µg/mL | > 400 µg/mL | 240 µg/mL (≈ 959 µM) | 240 µg/mL (≈ 959 µM) | 80 µg/mL | MIC (Coxsackievirus B4 [18]): > 16 µg/mL; MIC (Punta Toro virus): > 16 µg/mL; EC50 (Human betaherpesvirus 5 [19]): > 100 µg/mL; EC50 (Human betaherpesvirus 5 [20]): > 100 µg/mL; EC50 (Human alphaherpesvirus 3 [21]): > 100 µg/mL; EC50 (Human alphaherpesvirus 3 [22]): > 100 µg/mL; Activity [23]: inactive; MIC (Human respirovirus 3): > 16 µg/mL; MIC [24]: > 16 µg/mL; MIC (Sindbis virus): > 16 µg/mL; CC50 [25]: > 50 µg/mL
3 | CNC(=S)Nc1ccc(OCc2n[nH]c(=S)n2C)cc1 | 1% | > 112 µg/mL | 1% | > 125 µg/mL | ≥ 112 µg/mL | > 400 µg/mL | > 400 µg/mL | > 400 µg/mL | > 400 µg/mL | > 400 µg/mL | > 400 µg/mL | > 400 µg/mL | > 400 µg/mL | 240 µg/mL (≈ 776 µM) | 240 µg/mL (≈ 776 µM) | > 400 µg/mL | > 400 µg/mL | > 400 µg/mL | > 400 µg/mL | 400 µg/mL | MIC (Coxsackievirus B4 [18]): > 80 µg/mL; MIC (Punta Toro virus): > 80 µg/mL; EC50 (Human betaherpesvirus 5 [19]): > 100 µg/mL; EC50 (Human betaherpesvirus 5 [20]): > 100 µg/mL; EC50 (Human alphaherpesvirus 3 [21]): > 100 µg/mL; EC50 (Human alphaherpesvirus 3 [22]): > 100 µg/mL; Activity [23]: inactive; MIC (Human respirovirus 3): > 80 µg/mL; MIC [24]: > 80 µg/mL; MIC (Sindbis virus): > 80 µg/mL; CC50 [25]: > 50 µg/mL
4 | CCNC(=S)Nc1ccc(OCc2n[nH]c(=S)n2CC)cc1 | 9.5% | > 88.3 µg/mL | 8% | > 91.1 µg/mL | 94.2 µg/mL (≈ 279 µM) | 400 µg/mL | > 80 µg/mL | > 80 µg/mL | > 80 µg/mL | > 400 µg/mL | > 400 µg/mL | > 400 µg/mL | > 400 µg/mL | 240 µg/mL (≈ 711 µM) | 240 µg/mL (≈ 711 µM) | > 400 µg/mL | > 400 µg/mL | 240 µg/mL (≈ 711 µM) | 240 µg/mL (≈ 711 µM) | 400 µg/mL | MIC (Coxsackievirus B4 [18]): 48 µg/mL (≈ 142 µM); MIC (Punta Toro virus): > 80 µg/mL; EC50 (Human betaherpesvirus 5 [19]): 49 µg/mL (≈ 145 µM); EC50 (Human betaherpesvirus 5 [20]): 55 µg/mL (≈ 163 µM); EC50 (Human alphaherpesvirus 3 [21]): 64 µg/mL (≈ 190 µM); EC50 (Human alphaherpesvirus 3 [22]): 58 µg/mL (≈ 172 µM); Activity [23]: inactive; MIC (Human respirovirus 3): > 80 µg/mL; MIC [24]: > 80 µg/mL; MIC (Sindbis virus): > 80 µg/mL; CC50 [25]: > 50 µg/mL
